Active and inactive are the calls of the source. No cut-off for these calls is given here.
Assays:
H4 [1] = test: Induction of alpha-secretase-mediated reduction in amyloid beta secretion in human H4 cells expressing wild type betaAPP695 treated with media containing human THLE3 cells incubated with 10 uM compound for 24 hrs […]; type: cell-based; set-up: scale not given: the % may be the effect or the level left; settings: in the assay text read “20 uM” for “10 uM”
H4 [2] = test: Induction of alpha-secretase-mediated reduction in amyloid beta secretion in human H4 cells expressing wild type betaAPP695 placed in lower chamber treated with […] compound placed in upper chamber containing human Caco-2 cells for 4 hrs measured 24 hrs after media treatment […]; type: cell-based; set-up: scale not given: the % may be the effect or the level left
How it was run: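 Caco-2 cells are seeded at 70000 per Transwell insert and grown 21 days to TEER >160 Ω/cm2. Drug at 40 μM with 20 μg/mL lucifer yellow goes in the apical chamber in serum-free medium. After 4 h, basal medium is checked for lucifer yellow and applied to H4βAPP695wt cells for 24 h. Secreted Aβ by ELISA is compared with direct 10 μM drug as % activity passing.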

H4 [3] = test: Cytotoxicity against human H4 cells expressing wild type betaAPP695 assessed as decrease in cell protein at 30 uM after 24 hrs; type: cell-based; set-up: scale not given: the % may be the effect or the level left; settings: h4, 24 h
How it was run: (§1)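 Serum-starved H4βAPP695wt cells are treated for 24 h with drug in DMSO (0.02% DMSO vehicle control). Total Aβ in conditioned medium is measured by sandwich ELISA with 6E10 capture and 4G8 detection, normalized to lysate protein by BCA. Cytotoxicity is read as total cell protein. Quadruplicate wells in 1-4 independent experiments give the % decrease versus vehicle.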

H4 [4] = test: Induction of alpha-secretase-mediated reduction in amyloid beta secretion in human H4 cells expressing wild type betaAPP695 at 10 uM after 24 hrs […] relative to control; type: cell-based; set-up: scale not given: the % may be the effect or the level left; how it was run: as §1
H4 [5] = test: Cytotoxicity against human H4 cells expressing wild type betaAPP695 assessed as decrease in cell protein at 10 uM after 24 hrs; type: cell-based; set-up: scale not given: the % may be the effect or the level left; settings: h4, 24 h; how it was run: as §1
H4 [6] = test: Induction of alpha-secretase-mediated reduction in amyloid beta secretion in human H4 cells expressing wild type betaAPP695 at 30 uM after 24 hrs […] relative to control; type: cell-based; set-up: scale not given: the % may be the effect or the level left; how it was run: as §1
H4 [7] = test: Induction of alpha-secretase-mediated reduction in amyloid beta secretion in human H4 cells expressing wild type betaAPP695 assessed as remaining drug activity treated with media containing human THLE3 cells incubated with 10 uM compound for 24 hrs measured 24 hrs after media treatment […]; type: cell-based
H4 [8] = test: Cytotoxicity against human H4 cells expressing wild type betaAPP695 at 10 uM after 24 hrs by methylene blue staining; type: cell-based; settings: h4, 24 h
How it was run: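 Primary screen in H4βAPP695wt cells: drugs are delivered by the hanging drop method at an estimated 10-25 μM, and conditioned medium is collected at 24 h. Cytotoxicity is assessed by methylene blue staining of cells in the wells, with each compound run in a single well and hits rescreened in duplicate.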

H4 [9] = test: Induction of alpha-secretase-mediated reduction in amyloid beta secretion in human H4 cells expressing wild type betaAPP695 […] in presence of PKC-inhibitor rottlerin; type: cell-based
How it was run: (§2)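 H4βAPP695wt cells in serum-free medium receive a PKC inhibitor 30 min before a 24 h drug challenge. Secreted Aβ is measured by ELISA and compared with the respective control for each inhibitor, N = 4.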

H4 [10] = test: Increase in alpha-secretase activity in human H4 cell lysate expressing wild type betaAPP695 at 10 uM after 24 hrs by fluorescence method; type: cell-based
How it was run: (§3)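 H4βAPP695wt cells are treated with drug or vehicle for 24 h, washed in cold PBS and lysed on ice for 10 min. 50 μg lysate protein plus reaction buffer and fluorogenic peptide substrate are incubated 2 h at 37 °C in the dark. Fluorescence is read at ex 355/em 510 nm after subtracting the no-lysate blank, N = 6.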

H4 [11] = test: Activation of alpha-secretase in human H4 cells expressing wild type betaAPP695 assessed as increase in ratio of active-ADAM9 to pro-ADAM9 level at 10 uM after 24 hrs by Western blotting; type: cell-based
How it was run: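 H4βAPP695wt cells are held in serum-free medium for 24 h, then given increasing drug concentrations for 24 h. RIPA lysates (20 μg protein) are immunoblotted with antibodies for ADAM9, ADAM10 and ADAM17, and pro and active forms are quantified by densitometry as an active/pro ratio, N = 3 per group.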

H4 [12] = test: Activation of alpha-secretase in human H4 cells expressing wild type betaAPP695 assessed as increase in sAPPalpha levels at 10 uM after 24 hrs by Western blotting; type: cell-based
How it was run: (§4)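 H4βAPP695wt cells are switched to serum-free medium 24 h before treatment, then exposed to drug in DMSO or vehicle for 24 h. Conditioned medium gets protease inhibitors and is cleared, with its volume adjusted to lysate protein; sAPPα is probed with 6E10 and sAPPβ with a specific antibody (1:1000), detected by ECL. Lysates in RIPA (20 μg protein) go on 4-20% Bis-Tris gels. Bands are quantified by densitometry.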

H4 [13] = test: Activation of alpha-secretase in human H4 cells expressing wild type betaAPP695 assessed as increase in sAPPbeta levels at 10 uM after 24 hrs by Western blotting; type: cell-based; how it was run: as §4
H4 [14] = test: Induction of alpha-secretase-mediated reduction in amyloid beta secretion in human H4 cells expressing wild type betaAPP695 by […] in presence of PKC-inhibitor calphostin C; type: cell-based; how it was run: as §2
H4 [15] = test: Increase in alpha-secretase activity in human H4 cells expressing wild type betaAPP695 at 10 uM after 24 hrs by fluorescence method; type: cell-based; how it was run: as §3
H4 [16] = test: Induction of alpha-secretase-mediated amyloid beta lowering activity in human H4 cells expressing wild type betaAPP695 at 1 uM after 24 hrs by ELISA; type: cell-based; how it was run: as §1
H4 [17] = test: Induction of alpha-secretase-mediated reduction in amyloid beta secretion in human H4 cells expressing wild type betaAPP695 by […] in presence of PKC-inhibitor bisindolyl-maleimide; type: cell-based; how it was run: as §2
H4 [18] = test: Activation of alpha-secretase in human H4 cells expressing wild type betaAPP695 assessed as increase in alpha-CTF levels at 10 uM after 24 hrs by Western blotting; type: cell-based; how it was run: as §4
Mus musculus = test: Reduction in amyloid beta levels in transgenic C57BL/6 mouse brain at 100 mg/kg, iv after 6 hrs; type: functional; set-up: scale not given: the % may be the effect or the level left
How it was run: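 Two-month-old female APPswe/PSEN1dE9 C57BL/6 mice (20-25 g) under ketamine/xylazine receive retro-orbital iv injection of 2.5 mg in 150 μL (∼100-125 mg/kg) or vehicle. After 6 h, one hemisphere without cerebellum is homogenized in 5 M guanidine HCl/50 mM Tris pH 8.3. Total Aβ is measured by ELISA and normalized to brain protein by BCA.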

Row | Structure (SMILES) | Activity (H4 [1]) [%] | Activity (H4 [2]) [%] | Activity (H4 [3]) [%] | Activity (H4 [4]) [%] | Activity (H4 [5]) [%] | Activity (H4 [6]) [%] | Activity (H4 [7]) [%] | Activity (H4 [8]) | Activity (H4 [9]) | Activity (H4 [10]) | Activity (H4 [11]) [%] | Activity (H4 [12]) | Activity (H4 [13]) | Activity (H4 [14]) | Activity (H4 [15]) [%] | Activity (H4 [16]) | Activity (H4 [17]) | Activity (H4 [18]) | Activity (Mus musculus) [%]
1 | COc1cccc(CSCCNC(=O)c2c(Cl)cccc2Cl)c1OC | 1.9 | 26.5 | 8.7 | 57.8 | -0.1 | 72.8 | 3 | – | – | – | – | – | – | – | – | – | – | – | –
2 | O=C(NCCSCc1ccc(Cl)cc1)c1ccc(Cl)cc1Cl | – | – | – | 5.3 | – | – | – | Non-toxic | – | – | – | – | – | – | – | – | – | – | –
3 | O=C(NCCSCc1cccc(Cl)c1)c1c(Cl)cccc1Cl | 34.6 | 26.7 | – | 75.3 | – | – | 50 | – | Active | inactive | 31 | Active | inactive | Active | 20 | Active | Active | Active | –
4 | O=C(NCCSCc1ccccc1Cl)c1c(Cl)cccc1Cl | 48.8 | 31.6 | -11 | 75.6 | -0.5 | 80 | 65 | – | – | – | – | – | – | – | – | – | – | – | –
5 | COc1cc(Cl)cc(CSCCNC(=O)c2c(Cl)cccc2Cl)c1 | 33.5 | 2.7 | 0.4 | 67.7 | 0.9 | 81 | 49 | – | – | – | – | – | – | – | – | – | – | – | –
6 | Cc1cccc(CSCCNC(=O)c2c(Cl)cccc2Cl)c1 | 38.3 | 49.9 | 16.6 | 70.5 | 11.7 | 85.8 | 54 | – | – | – | – | – | – | – | – | – | – | – | 39.6
7 | COc1cccc(CSCCNC(=O)c2c(Cl)cccc2Cl)c1 | 22.2 | 17.9 | 13.2 | 60.6 | 8.4 | 73.9 | 37 | – | – | – | – | – | – | – | – | – | – | – | –
8 | O=C(NCCSCc1cccc(O)c1)c1c(Cl)cccc1Cl | 23.1 | – | 6.6 | 56.4 | 6.3 | 67.7 | 41 | – | – | – | – | – | – | – | – | – | – | – | –
9 | O=C(NCCSCc1ccccc1)c1c(Cl)cccc1Cl | 27 | 31 | -0.7 | 51.6 | -1.1 | 58.6 | 52 | – | – | – | – | – | – | – | – | – | – | – | –
10 | O=C(NCCSCc1cccc(I)c1)c1c(Cl)cccc1Cl | 40 | 1.1 | 19 | 84.4 | 9.2 | 88.3 | 47 | – | – | – | – | – | – | – | – | – | – | – | –

— ChEMBL document CHEMBL1165845, “Synthesis and biological evaluation of analogues of a novel inhibitor of beta-amyloid secretion” (J Med Chem, 2010)
